Source: ChEMBL document CHEMBL1129264, “Mercaptoacyl dipeptides as orally active dual inhibitors of angiotensin-converting enzyme and neutral endopeptidase” (1996)
Values belong to the compound of their own block, whether it stands above or below them.

Key:
Rattus norvegicus [1] = assay: Plasma ANF Concentration in the Conscious Rat at a dose of 13.5(po)mg/kg at 4 h; format: functional
Procedure, shortened: (§1)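 Male Sprague-Dawley rats (275-390 g), catheterized in femoral artery and vein under ketamine (150 mg/kg)/acepromazine, tethered and recovered 24 h, studied conscious. Continuous iv rat ANF(99-126) infusion at 450 ng/kg/min for 5 h; baseline blood at 60 min, then oral dosing, sampling at 30-240 min.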

Rattus norvegicus [2] = assay: Plasma ANF Concentration in the Conscious Rat at a dose of 13.5(po)mg/kg at 1 h; format: functional; procedure, shortened: as §1
[3] = target: T1, Angiotensin-converting enzyme (Rattus norvegicus) (UniProt P47820); assay: Compound was tested for plasma inhibition of Angiotensin I converting enzyme activity in the conscious rat. Expressed as Inhibition of AI pressor response at 6 hr at a dose of 13.5 mg/kg po; format: organism-based; parameters: dose 13.5 mg/kg
T1 sequence (whole entry): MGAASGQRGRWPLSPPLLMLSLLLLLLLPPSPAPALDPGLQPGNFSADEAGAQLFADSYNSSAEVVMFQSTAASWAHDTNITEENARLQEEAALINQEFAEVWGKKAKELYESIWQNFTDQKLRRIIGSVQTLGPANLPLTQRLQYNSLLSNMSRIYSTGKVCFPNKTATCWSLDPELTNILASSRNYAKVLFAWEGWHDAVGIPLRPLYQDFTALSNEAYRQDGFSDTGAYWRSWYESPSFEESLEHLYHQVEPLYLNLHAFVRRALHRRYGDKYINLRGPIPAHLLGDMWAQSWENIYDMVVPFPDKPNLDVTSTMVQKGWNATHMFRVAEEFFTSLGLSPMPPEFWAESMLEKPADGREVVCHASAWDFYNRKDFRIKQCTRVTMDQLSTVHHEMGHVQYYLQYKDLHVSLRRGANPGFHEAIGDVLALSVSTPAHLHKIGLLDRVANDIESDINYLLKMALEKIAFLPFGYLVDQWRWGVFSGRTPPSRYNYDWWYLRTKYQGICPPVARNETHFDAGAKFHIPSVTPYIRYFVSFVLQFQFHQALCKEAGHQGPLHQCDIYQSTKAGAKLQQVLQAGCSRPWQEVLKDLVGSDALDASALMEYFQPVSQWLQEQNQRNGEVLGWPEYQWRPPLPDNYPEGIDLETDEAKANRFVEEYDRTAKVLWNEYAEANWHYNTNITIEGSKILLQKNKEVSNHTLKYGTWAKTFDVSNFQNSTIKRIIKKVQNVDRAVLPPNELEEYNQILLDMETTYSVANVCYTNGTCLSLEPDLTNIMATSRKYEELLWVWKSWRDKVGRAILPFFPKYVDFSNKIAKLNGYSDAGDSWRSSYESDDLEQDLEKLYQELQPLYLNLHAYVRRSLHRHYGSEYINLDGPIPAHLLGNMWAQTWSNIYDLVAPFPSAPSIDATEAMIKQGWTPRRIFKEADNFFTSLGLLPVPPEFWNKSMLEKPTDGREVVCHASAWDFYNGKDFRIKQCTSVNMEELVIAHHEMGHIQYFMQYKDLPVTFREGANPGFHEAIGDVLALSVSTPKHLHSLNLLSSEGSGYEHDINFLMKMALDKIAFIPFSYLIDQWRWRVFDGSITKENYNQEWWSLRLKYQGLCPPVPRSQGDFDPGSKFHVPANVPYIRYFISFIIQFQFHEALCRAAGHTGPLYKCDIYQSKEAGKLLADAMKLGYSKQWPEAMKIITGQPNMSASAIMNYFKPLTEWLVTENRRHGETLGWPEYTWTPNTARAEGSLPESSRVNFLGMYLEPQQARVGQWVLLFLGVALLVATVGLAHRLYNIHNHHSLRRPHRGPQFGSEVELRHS
Procedure, shortened: (§2)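 Male conscious normotensive Sprague-Dawley rats (275-390 g), prepared under methohexital sodium (75 mg/kg ip) with femoral arterial and venous catheters. The next day, pressor responses to three angiotensin-I challenges (300 ng/kg iv) were recorded. Compound was then given orally and angiotensin-I challenges were repeated at set times. Percent inhibition is relative to the mean of the three baseline responses.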

[4] = target: T1, Angiotensin-converting enzyme (Rattus norvegicus); assay: Compound was tested for plasma inhibition of Angiotensin I converting enzyme activity in the conscious rat. Expressed as Inhibition of AI pressor response at 2 hr at a dose of 13.5 mg/kg po; format: organism-based; parameters: dose 13.5 mg/kg
Procedure, shortened: (§3)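 Male conscious normotensive Sprague-Dawley rats (275-390 g), given femoral arterial and venous catheters under methohexital sodium (75 mg/kg ip) anesthesia. Next day, pressor responses to three angiotensin-I challenges (300 ng/kg iv) recorded by direct arterial pressure. Compound then dosed orally, and AI challenge repeated at set times. Each post-dose response compared with the mean of the three baseline responses, giving % inhibition.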

[5] = target: T1, Angiotensin-converting enzyme (Rattus norvegicus); assay: Compound was tested for plasma inhibition of Angiotensin I converting enzyme activity in the conscious rat. Expressed as Inhibition of AI pressor response at 4 hr at a dose of 13.5 mg/kg po; format: organism-based; parameters: dose 13.5 mg/kg; procedure, shortened: as §2
Rattus norvegicus [6] = assay: Plasma ANF Concentration in the Conscious Rat at a dose of 13.5(po)mg/kg at 0.5 h; format: functional; procedure, shortened: as §1
Rattus norvegicus [7] = assay: Plasma ANF Concentration in the Conscious Rat at a dose of 13.5(po)mg/kg at 2 h; format: functional; procedure, shortened: as §1
[8] = target: T1, Angiotensin-converting enzyme (Rattus norvegicus); assay: Compound was tested for plasma inhibition of Angiotensin I converting enzyme activity in the conscious rat. Expressed as Inhibition of AI pressor response at 1 hr at a dose of 13.5 mg/kg po; format: organism-based; parameters: dose 13.5 mg/kg; procedure, shortened: as §3
Rattus norvegicus [9] = assay: Plasma ANF Concentration in the Conscious Rat at a dose of 13.7(po)mg/kg at 0.5 h; format: functional; procedure, shortened: as §1
[10] = target: T1, Angiotensin-converting enzyme (Rattus norvegicus); assay: Compound was tested for plasma inhibition of Angiotensin I converting enzyme activity in the conscious rat. Expressed as Inhibition of AI pressor response at 4 hr at a dose of 13.7 mg/kg po; format: organism-based; parameters: dose 13.7 mg/kg; procedure, shortened: as §2
Rattus norvegicus [11] = assay: Plasma ANF Concentration in the Conscious Rat at a dose of 13.7(po)mg/kg at 4 h; format: functional; procedure, shortened: as §1
[12] = target: T1, Angiotensin-converting enzyme (Rattus norvegicus); assay: Compound was tested for plasma inhibition of Angiotensin I converting enzyme activity in the conscious rat. Expressed as Inhibition of AI pressor response at 1 hr at a dose of 13.7 mg/kg po; format: organism-based; parameters: dose 13.7 mg/kg; procedure, shortened: as §3
Rattus norvegicus [13] = assay: Plasma ANF Concentration in the Conscious Rat at a dose of 13.7(po)mg/kg at 1 h; format: functional; procedure, shortened: as §1
[14] = target: T1, Angiotensin-converting enzyme (Rattus norvegicus); assay: Compound was tested for plasma inhibition of Angiotensin I converting enzyme activity in the conscious rat. Expressed as Inhibition of AI pressor response at 6 hr at a dose of 13.7 mg/kg po; format: organism-based; parameters: dose 13.7 mg/kg; procedure, shortened: as §2
[15] = target: T1, Angiotensin-converting enzyme (Rattus norvegicus); assay: Compound was tested for plasma inhibition of Angiotensin I converting enzyme activity in the conscious rat. Expressed as Inhibition of AI pressor response at 2 hr at a dose of 13.7 mg/kg po; format: organism-based; parameters: dose 13.7 mg/kg; procedure, shortened: as §3
Rattus norvegicus [16] = assay: Plasma ANF Concentration in the Conscious Rat at a dose of 13.7(po)mg/kg at 2 h; format: functional; procedure, shortened: as §1
[17] = target: T1, Angiotensin-converting enzyme (Rattus norvegicus); assay: Compound was tested for plasma inhibition of Angiotensin I converting enzyme activity in the conscious rat. Expressed as Inhibition of AI pressor response at 1 hr at a dose of 13.2 mg/kg po; format: organism-based; parameters: dose 13.2 mg/kg; procedure, shortened: as §3
[18] = target: T1, Angiotensin-converting enzyme (Rattus norvegicus); assay: Compound was tested for plasma inhibition of Angiotensin I converting enzyme activity in the conscious rat. Expressed as Inhibition of AI pressor response at 4 hr at a dose of 13.2 mg/kg po; format: organism-based; parameters: dose 13.2 mg/kg; procedure, shortened: as §2
Rattus norvegicus [19] = assay: Plasma ANF Concentration in the Conscious Rat at a dose of 13.2(po)mg/kg at 0.5 h; format: functional
Procedure, shortened: (§4)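 Male Sprague-Dawley rats (275-390 g) received femoral artery and vein catheters under ketamine (150 mg/kg)/acepromazine and recovered for 24 h, tethered, before study conscious. ratANF(99-126) was infused at 450 ng/kg/min iv for 5 h. Baseline blood was drawn at 60 min into the infusion, then compound was given po.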

[20] = target: T1, Angiotensin-converting enzyme (Rattus norvegicus); assay: Compound was tested for plasma inhibition of Angiotensin I converting enzyme activity in the conscious rat. Expressed as Inhibition of AI pressor response at 6 hr at a dose of 13.2 mg/kg po; format: organism-based; parameters: dose 13.2 mg/kg; procedure, shortened: as §2
Rattus norvegicus [21] = assay: Plasma ANF Concentration in the Conscious Rat at a dose of 13.2(po)mg/kg at 1 h; format: functional; procedure, shortened: as §4
[22] = target: T1, Angiotensin-converting enzyme (Rattus norvegicus); assay: Compound was tested for plasma inhibition of Angiotensin I converting enzyme activity in the conscious rat. Expressed as Inhibition of AI pressor response at 2 hr at a dose of 13.2 mg/kg po; format: organism-based; parameters: dose 13.2 mg/kg; procedure, shortened: as §3
Rattus norvegicus [23] = assay: Plasma ANF Concentration in the Conscious Rat at a dose of 13.2(po)mg/kg at 2 h; format: functional; procedure, shortened: as §4
Rattus norvegicus [24] = assay: Plasma ANF Concentration in the Conscious Rat at a dose of 13.2(po)mg/kg at 4 h; format: functional; procedure, shortened: as §4

- inhibition [3]: 61%
- inhibition [4]: 79%
- inhibition [5]: 70%
- inhibition [8]: 79%
SMILES: CCOC(=O)[C@H](Cc1ccc(OC(=O)COC)cc1)NC(=O)C1(NC(=O)[C@H](SC(C)=O)C(C)C)CCCC1
- Control (Rattus norvegicus [1]): 223%
- Control (Rattus norvegicus [2]): 263%
- Control (Rattus norvegicus [6]): 203%
- Control (Rattus norvegicus [7]): 252%

- inhibition [10]: 73%
- inhibition [12]: 88%
- inhibition [14]: 64%
- inhibition [15]: 86%
SMILES: CCN(CC)C(=O)COC(=O)[C@H](Cc1ccc(OC)cc1)NC(=O)C1(NC(=O)[C@H](SC(C)=O)C(C)C)CCCC1
- Control (Rattus norvegicus [9]): 159%
- Control (Rattus norvegicus [11]): 264%
- Control (Rattus norvegicus [13]): 187%
- Control (Rattus norvegicus [16]): 215%

- inhibition [17]: 99%
- inhibition [18]: 87%
- inhibition [20]: 63%
- inhibition [22]: 97%
SMILES: COc1ccc(C[C@H](NC(=O)C2(NC(=O)[C@H](SC(C)=O)C(C)C)CCCC2)C(=O)OCc2cccnc2)cc1
- Control (Rattus norvegicus [19]): 223%
- Control (Rattus norvegicus [21]): 267%
- Control (Rattus norvegicus [23]): 260%
- Control (Rattus norvegicus [24]): 332%
